From ChEMBL document CHEMBL1137181, “Synthesis and DP-IV inhibition of cyano-pyrazoline derivatives as potent anti-diabetic agents” (Bioorg Med Chem Lett, 2004)

What was measured:
Dipeptidyl peptidase 4 [1] = molecular target: Dipeptidyl peptidase 4 (Rattus norvegicus, UniProt P14740); assay: Inhibitory concentration against rat dipeptidyl peptidase IV
Summary of the method: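 Rat plasma (20 µL) as enzyme source, incubated 1 h at room temperature, pH 7.8, with Ala-Pro-AFC (40 µM) ± inhibitor dissolved in DMSO (5% final in assay). Released AFC read by fluorescence (ex 360 nm, em 485 nm). IC50 obtained by curve analysis.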

Dipeptidyl peptidase 4 [2] = molecular target: Dipeptidyl peptidase 4 (Homo sapiens, UniProt P27487); assay: Inhibitory concentration against dipeptidyl peptidase IV in Caco-2 cell assay; assay type: functional, cell-based
Dipeptidyl peptidase 4 (Homo sapiens, UniProt P27487), sequence (P27487 whole entry): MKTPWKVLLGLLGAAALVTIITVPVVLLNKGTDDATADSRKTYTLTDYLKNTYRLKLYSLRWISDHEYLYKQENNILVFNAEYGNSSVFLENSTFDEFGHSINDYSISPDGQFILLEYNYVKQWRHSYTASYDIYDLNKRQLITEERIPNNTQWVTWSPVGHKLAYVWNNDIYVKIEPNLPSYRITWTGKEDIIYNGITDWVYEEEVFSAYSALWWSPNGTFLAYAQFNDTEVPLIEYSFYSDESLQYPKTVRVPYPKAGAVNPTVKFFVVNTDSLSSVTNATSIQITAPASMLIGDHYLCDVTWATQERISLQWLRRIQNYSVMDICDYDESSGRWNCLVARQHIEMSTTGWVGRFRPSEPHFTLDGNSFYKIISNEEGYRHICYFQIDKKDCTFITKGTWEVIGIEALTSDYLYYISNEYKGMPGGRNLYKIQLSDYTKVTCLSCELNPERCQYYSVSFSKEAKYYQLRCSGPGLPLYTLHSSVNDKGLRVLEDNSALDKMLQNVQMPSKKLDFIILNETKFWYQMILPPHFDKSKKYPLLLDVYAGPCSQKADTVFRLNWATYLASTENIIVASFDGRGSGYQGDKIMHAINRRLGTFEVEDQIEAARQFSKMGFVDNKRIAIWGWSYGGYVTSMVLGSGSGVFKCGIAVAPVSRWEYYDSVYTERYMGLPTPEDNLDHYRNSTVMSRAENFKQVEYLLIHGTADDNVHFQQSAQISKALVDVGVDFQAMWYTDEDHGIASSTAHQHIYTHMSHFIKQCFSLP
Summary of the method: (§1)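 DP-IV activity from Caco-2 cells or porcine kidney, measured as AFC fluorescence (ex 360 nm, em 485 nm) liberated from Ala-Pro-AFC with or without inhibitor. Compounds in DMSO, 5% in assay mixture. IC50 obtained by curve analysis.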

Dipeptidyl peptidase 4 [3] = molecular target: Dipeptidyl peptidase 4 (Sus scrofa, UniProt P22411); assay: Inhibitory concentration against dipeptidyl peptidase IV of porcine kidney; assay type: functional, tissue-based; summary of the method: as §1
Dipeptidyl peptidase 4 (Sus scrofa, UniProt P22411), sequence (P22411 whole entry): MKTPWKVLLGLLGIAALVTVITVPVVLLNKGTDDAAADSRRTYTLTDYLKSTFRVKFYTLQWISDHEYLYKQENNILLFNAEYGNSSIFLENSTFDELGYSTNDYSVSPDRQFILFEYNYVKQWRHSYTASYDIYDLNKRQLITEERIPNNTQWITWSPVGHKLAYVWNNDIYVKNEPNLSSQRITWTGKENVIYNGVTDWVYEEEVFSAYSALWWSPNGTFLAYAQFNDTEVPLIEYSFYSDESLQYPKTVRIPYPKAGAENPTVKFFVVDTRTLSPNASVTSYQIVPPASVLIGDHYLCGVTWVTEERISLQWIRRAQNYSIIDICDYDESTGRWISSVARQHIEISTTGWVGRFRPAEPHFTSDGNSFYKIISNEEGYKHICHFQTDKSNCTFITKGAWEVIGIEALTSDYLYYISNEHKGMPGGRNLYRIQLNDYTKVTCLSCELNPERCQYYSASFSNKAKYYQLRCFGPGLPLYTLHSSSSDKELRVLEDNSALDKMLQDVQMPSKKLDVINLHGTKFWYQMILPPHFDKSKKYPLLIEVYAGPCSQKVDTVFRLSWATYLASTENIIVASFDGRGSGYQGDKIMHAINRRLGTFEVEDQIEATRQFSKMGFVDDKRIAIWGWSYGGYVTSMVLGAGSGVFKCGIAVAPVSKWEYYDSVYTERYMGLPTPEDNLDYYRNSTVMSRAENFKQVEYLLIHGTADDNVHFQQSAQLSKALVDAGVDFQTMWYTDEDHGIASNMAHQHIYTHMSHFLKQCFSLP

[4] = molecular target: Dipeptidyl peptidase 4 (Mus musculus) (UniProt P28843); assay: Effective dose for inhibition of dipeptidyl peptidase IV in mice after 1 hr subcutaneous administration; assay type: functional, organism-based
Dipeptidyl peptidase 4 (Mus musculus), sequence (P28843 whole entry, looked up): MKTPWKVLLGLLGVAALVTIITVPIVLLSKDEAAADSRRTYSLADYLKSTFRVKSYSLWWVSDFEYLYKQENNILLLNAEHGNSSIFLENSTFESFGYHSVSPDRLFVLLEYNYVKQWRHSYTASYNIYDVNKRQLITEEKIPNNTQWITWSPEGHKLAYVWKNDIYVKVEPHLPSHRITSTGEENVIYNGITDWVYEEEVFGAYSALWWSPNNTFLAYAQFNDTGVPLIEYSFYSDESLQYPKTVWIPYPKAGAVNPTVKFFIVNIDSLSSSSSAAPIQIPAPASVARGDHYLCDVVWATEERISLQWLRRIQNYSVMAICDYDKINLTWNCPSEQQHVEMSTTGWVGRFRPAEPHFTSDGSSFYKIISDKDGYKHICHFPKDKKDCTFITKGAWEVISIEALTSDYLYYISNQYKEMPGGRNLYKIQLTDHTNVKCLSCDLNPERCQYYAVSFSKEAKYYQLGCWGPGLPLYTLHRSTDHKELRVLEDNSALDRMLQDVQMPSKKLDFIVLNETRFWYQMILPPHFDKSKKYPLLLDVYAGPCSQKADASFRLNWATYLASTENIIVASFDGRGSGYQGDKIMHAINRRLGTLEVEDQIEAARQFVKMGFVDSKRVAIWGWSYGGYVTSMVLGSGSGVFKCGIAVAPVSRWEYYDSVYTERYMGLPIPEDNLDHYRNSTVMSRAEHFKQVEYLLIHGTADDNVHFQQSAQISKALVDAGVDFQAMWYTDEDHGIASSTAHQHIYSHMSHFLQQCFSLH

Dipeptidyl peptidase 4 (Rattus norvegicus, UniProt P14740), sequence (P14740 whole entry): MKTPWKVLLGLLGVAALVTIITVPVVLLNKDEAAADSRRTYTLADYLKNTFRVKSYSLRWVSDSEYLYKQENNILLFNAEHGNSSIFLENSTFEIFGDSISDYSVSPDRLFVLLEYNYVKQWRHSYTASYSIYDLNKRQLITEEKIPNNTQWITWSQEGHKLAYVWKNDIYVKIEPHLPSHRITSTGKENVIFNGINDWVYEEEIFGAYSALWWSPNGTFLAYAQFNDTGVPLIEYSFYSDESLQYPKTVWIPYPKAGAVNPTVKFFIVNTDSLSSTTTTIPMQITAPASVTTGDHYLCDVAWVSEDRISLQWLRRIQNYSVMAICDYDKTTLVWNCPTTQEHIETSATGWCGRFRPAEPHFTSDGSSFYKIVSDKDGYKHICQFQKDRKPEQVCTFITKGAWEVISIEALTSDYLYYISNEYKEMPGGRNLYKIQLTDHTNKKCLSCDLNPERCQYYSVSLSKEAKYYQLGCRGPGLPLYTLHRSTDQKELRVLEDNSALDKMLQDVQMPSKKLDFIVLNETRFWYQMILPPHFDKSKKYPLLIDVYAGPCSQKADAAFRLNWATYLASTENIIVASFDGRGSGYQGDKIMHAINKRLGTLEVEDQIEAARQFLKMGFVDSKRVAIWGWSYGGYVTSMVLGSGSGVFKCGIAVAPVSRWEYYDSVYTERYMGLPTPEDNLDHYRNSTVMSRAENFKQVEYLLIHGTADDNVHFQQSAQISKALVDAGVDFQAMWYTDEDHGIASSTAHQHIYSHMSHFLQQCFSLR

Structure (SMILES) | IC50 (Dipeptidyl peptidase 4 [1]) | further results
CC(C)(C)NCC(=O)N1N=CCC1C#N (stereo in doubt; 5a) | 24400 nM | 
N#Cc1ccc(NCCNCC(=O)N2N=CC[C@@H]2C#N)nc1 | 5200 nM | IC50 (Dipeptidyl peptidase 4 [3]): 6820 nM
N#CC1CC=NN1C(=O)CNC1C2CC3CC(C2)CC1C3 (stereo not drawn) | 3200 nM | 
N#CC1CC=NN1C(=O)CNC12CC3CC(CC(O)(C3)C1)C2 (stereo not drawn) | 6400 nM | 
N#CC1CC=NN1C(=O)CNC1CC2CCC1C2 (stereo not drawn) | 2100 nM | 
CC(C)C[C@H](N)C(=O)N1N=CCC1C#N (stereo partly drawn) | 4300 nM | 
N#CC1CC=NN1C(=O)CNC1CCCCC1 (stereo in doubt; 5c) | 2800 nM | 
N#CC1CC=NN1C(=O)CNC1CCCCCCC1 (stereo not drawn) | 2600 nM | 
N#CC1CC=NN1C(=O)CNC1CCCCC1 (stereo in doubt; 1g) | 2300 nM | 
N#CC1CC=NN1C(=O)CNC1CCC(NC(=O)c2ccccc2)CC1 (stereo not drawn) | 4400 nM | 

Now those with a lower IC50 (Dipeptidyl peptidase 4 [1]), led by results:

IC50 (Dipeptidyl peptidase 4 [1]) | Structure (SMILES) | further results
60 nM | N#Cc1ccc(NCCNCC(=O)N2NCC[C@H]2C#N)nc1 | 
1200 nM | C[C@@H](N)C(=O)N1N=CCC1C#N (stereo partly drawn) | 
220 nM | CCC(C)[C@@H](N)C(=O)N1N=CCC1C#N (stereo partly drawn) | IC50 (Dipeptidyl peptidase 4 [2]): 130 nM; IC50 (Dipeptidyl peptidase 4 [3]): 80 nM; ED50 [4]: 16.1 mg/kg
1300 nM | N#CC1CC=NN1C(=O)CNC1CCCC1 (stereo not drawn) | 
1500 nM | N#CC1CC=NN1C(=O)CNC12CC3CC(CC(C3)C1)C2 (stereo not drawn) | 
360 nM | N#Cc1ccc(NCCNCC(=O)N2N=CC[C@H]2C#N)nc1 | IC50 (Dipeptidyl peptidase 4 [3]): 440 nM
1200 nM | N#CC1CC=NN1C(=O)CNC1CCC(Nc2ccc([N+](=O)[O-])cn2)CC1 (stereo not drawn) | 
660 nM | N#CC1CC=NN1C(=O)[C@H](CCCCN)NC(=O)OCc1ccccc1 (stereo partly drawn) | 
1200 nM | N#CC1CC=NN1C(=O)CNCCNc1ccc([N+](=O)[O-])cn1 (stereo not drawn) | 
1900 nM | CC(C)[C@@H](N)C(=O)N1N=CCC1C#N (stereo partly drawn) | 
800 nM | N#Cc1ccc(NCCNCC(=O)N2N=CCC2C#N)nc1 (stereo not drawn) | IC50 (Dipeptidyl peptidase 4 [3]): 960 nM; ED50 [4]: 4.1 mg/kg
